21 compounds from ChEMBL document CHEMBL4000142, “Probing the carboxyester side chain in controlled deactivation (-)-δ(8)-tetrahydrocannabinols” (J Med Chem, 2015) can be followed below.

Active and inactive are the calls of the source. No cut-off for these calls is given here. Bounds are passed on as bounds.

The target in series [1] is Cannabinoid receptor 2 (Homo sapiens, UniProt P34972). The experiment in a line: Displacement of [3H]CP-55,940 from human CB2 receptor expressed in HEK293 cells by scintillation counting method. In kind it is cell-based. The procedure, abridged: (§1)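 Competition binding against [3H]CP-55,940. Membranes from rat brain (CB1) or from HEK293 cells expressing mouse or human CB2. IC50 from nonlinear regression, converted to Ki. Each experiment run in triplicate; Ki is the mean of three independent experiments.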

For series [2], the target named is Cannabinoid receptor 2 (Mus musculus, UniProt P47936). The experiment in a line: Displacement of [3H]CP-55,940 from mouse CB2 receptor expressed in HEK293 cells by scintillation counting method. In kind it is cell-based. In outline: as §1
The nature of series [3]: Metabolic stability in mouse plasma assessed as esterase-mediated compound hydrolysis by measuring compound half life by HPLC analysis. It counts as ADME. The following applies: […]. In outline:
(§2)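 Compounds at 200 μM in mouse plasma, 37 °C, shaken at 100 rpm. Samples taken over time, diluted 1:4 in acetonitrile and centrifuged. Supernatant analysed by C18 reverse-phase HPLC with an acetonitrile/acidified water gradient and UV detection (204 and 230 nm). Half-life from exponential decay fit.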

Series [4] addresses T1, Cannabinoid receptor 1 (Rattus norvegicus, UniProt P20272). The experiment in a line: Agonist activity at CB1 receptor in rat brain membranes assessed as reduction in forskolin-stimulated cAMP level measured from 3 data points after 30 mins. It counts as functional, cell membranes, Membrane.
For series [5], the target named is T1, Cannabinoid receptor 1. Briefly: Agonist activity at CB1 receptor in rat brain membranes assessed as reduction in forskolin-stimulated cAMP level measured from 8 data points after 30 mins. It counts as functional, cell membranes, Membrane.
In series [6] the target is Cannabinoid receptor 1 (Rattus norvegicus) (UniProt P20272). The experiment in a line: Agonist activity at CB1 receptor in rat brain membranes assessed as reduction in forskolin-stimulated cAMP level after 30 mins relative to CP-55,940. In kind it is functional, cell membranes. The following applies: Membrane.
The test system of series [7] is Rattus norvegicus. Briefly: Hypothermic activity in sc dosed Sprague-Dawley rat measured over 6 hrs post dose. In kind it is functional.
Series [8] relates to Rattus norvegicus. The experiment in a line: Hypothermic activity in sc dosed Sprague-Dawley rat assessed as reduction in body temperature at 0.1 mg/kg, sc measured over 6 hrs post dose relative to baseline. In kind it is functional, organism-based.
Series [9] has as its system Rattus norvegicus. Briefly: Hypothermic activity in sc dosed Sprague-Dawley rat assessed as reduction in body temperature at 0.03 mg/kg, sc measured after 3 hrs post dose relative to baseline. It counts as functional, organism-based.
Series [10] deals with Rattus norvegicus. Briefly: Hypothermic activity in sc dosed Sprague-Dawley rat assessed as reduction in body temperature at 0.03 mg/kg, sc measured after 6 hrs post dose relative to baseline. It counts as functional, organism-based.
A short description of series [11]: Metabolic stability in mouse plasma assessed as esterase-mediated compound hydrolysis measured within 5 hrs by HPLC analysis. It counts as ADME. The following applies: […]. In outline: as §2
For series [12], the system named is Rattus norvegicus. The experiment in a line: Hypothermic activity in sc dosed Sprague-Dawley rat assessed as reduction in body temperature at 0.3 mg/kg, sc measured after 12 hrs post dose relative to baseline. It counts as functional, organism-based.
In series [13] the target is T1, Cannabinoid receptor 1. The experiment in a line: Displacement of [3H]CP-55,940 from CB1 receptor in rat brain membranes by scintillation counting method. It counts as cell membranes, Membrane. The procedure, abridged:
as §1

Chain of Cannabinoid receptor 2 (Homo sapiens, UniProt P34972) (P34972 whole entry): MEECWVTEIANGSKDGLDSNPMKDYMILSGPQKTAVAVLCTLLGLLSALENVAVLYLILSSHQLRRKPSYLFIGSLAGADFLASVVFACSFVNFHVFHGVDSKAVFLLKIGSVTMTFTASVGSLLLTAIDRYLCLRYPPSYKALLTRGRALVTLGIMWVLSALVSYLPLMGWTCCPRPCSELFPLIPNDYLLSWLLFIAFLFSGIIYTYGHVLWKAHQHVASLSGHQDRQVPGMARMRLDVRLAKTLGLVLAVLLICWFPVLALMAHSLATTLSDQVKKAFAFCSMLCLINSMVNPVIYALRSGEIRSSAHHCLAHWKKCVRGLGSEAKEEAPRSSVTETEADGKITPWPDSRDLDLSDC
Chain of Cannabinoid receptor 2 (Mus musculus, UniProt P47936) (P47936 whole entry): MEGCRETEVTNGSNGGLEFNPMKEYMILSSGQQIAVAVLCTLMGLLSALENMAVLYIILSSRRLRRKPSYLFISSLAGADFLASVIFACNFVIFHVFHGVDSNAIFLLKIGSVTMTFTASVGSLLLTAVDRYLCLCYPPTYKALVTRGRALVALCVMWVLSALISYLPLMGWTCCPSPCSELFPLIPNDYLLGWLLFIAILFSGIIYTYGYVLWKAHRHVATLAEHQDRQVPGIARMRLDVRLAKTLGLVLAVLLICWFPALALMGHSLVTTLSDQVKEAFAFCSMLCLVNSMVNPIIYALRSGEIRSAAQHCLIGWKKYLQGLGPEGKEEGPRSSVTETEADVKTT
T1 sequence (P20272 whole entry): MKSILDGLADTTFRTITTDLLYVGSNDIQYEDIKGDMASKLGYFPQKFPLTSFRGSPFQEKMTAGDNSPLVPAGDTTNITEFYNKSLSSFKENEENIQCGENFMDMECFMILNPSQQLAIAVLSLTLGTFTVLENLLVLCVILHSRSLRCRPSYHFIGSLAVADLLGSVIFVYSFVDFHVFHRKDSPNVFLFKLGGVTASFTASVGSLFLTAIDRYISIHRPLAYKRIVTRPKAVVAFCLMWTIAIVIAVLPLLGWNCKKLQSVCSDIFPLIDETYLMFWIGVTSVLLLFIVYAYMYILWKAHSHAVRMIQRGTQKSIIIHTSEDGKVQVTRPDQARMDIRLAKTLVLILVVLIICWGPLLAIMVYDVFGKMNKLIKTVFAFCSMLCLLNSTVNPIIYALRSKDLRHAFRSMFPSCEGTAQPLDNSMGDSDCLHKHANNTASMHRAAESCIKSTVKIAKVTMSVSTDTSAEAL
Chain of Cannabinoid receptor 1 (Rattus norvegicus) (P20272 whole entry): as above

In the case of `CC1=CC[C@@H]2[C@@H](C1)c1c(O)cc(C(C)(C)C(=O)OCCCBr)cc1OC2(C)C`, the affinity on Cannabinoid receptor 2 [1] corresponds to a Ki of 0.7 nM.
`CC1=CC[C@@H]2[C@@H](C1)c1c(O)cc(C(C)(C)C(=O)OCCCC#N)cc1OC2(C)C`: at Cannabinoid receptor 2 [2], the Ki is 0.8 nM. The t1/2 in series [3] is listed as 46.5 min. For the same compound, the concentration giving a half-maximal response (EC50) at Cannabinoid receptor 1 [4] is under 1 nM; on Cannabinoid receptor 1 [5] it was 0.9 nM. Further, the Emax in series [6] was determined as 89%. For the same compound, the Activity result in the series on Rattus norvegicus [7] was “Dose-dependent effect”. The compound further yielded an ED50 with Rattus norvegicus [7] of 0.034 mg/kg. Also, the figures for the deltaT with Rattus norvegicus [8] and in the series with Rattus norvegicus [9] were under 4.5 °C and 2 °C, respectively. Further, the outcome in the series with Rattus norvegicus [10] was inactive.
With `CCCCCNC(=O)C(C)(C)c1cc(O)c2c(c1)OC(C)(C)[C@@H]1CC=C(C)C[C@@H]21`, on Cannabinoid receptor 1 [4], the concentration for a half-maximal effect (EC50) was 1 to 10 nM. Also, the Stability entry in [11] was “Stable”.
`CC1=CC[C@@H]2[C@@H](C1)c1c(O)cc(CC(=O)OCCCCC#N)cc1OC2(C)C`: the t1/2 in [3] is recorded as 3.2 min. Besides, the EC50 on Cannabinoid receptor 1 [4] was in the range of 10 to 100 nM.
For the compound `CC1=CC[C@@H]2[C@@H](C1)c1c(O)cc(C3(C(=O)OCCCCBr)CCC3)cc1OC2(C)C`, in series [3], the t1/2 came to 47.9 min.
As to `CC1=CC[C@@H]2[C@@H](C1)c1c(O)cc(C(C)(C)CO)cc1OC2(C)C`, the inhibitory constant (Ki) on Cannabinoid receptor 2 [2] and on Cannabinoid receptor 2 [1] was over 10000 nM each time.
Turning to `CC1=CC[C@@H]2[C@@H](C1)c1c(O)cc(C(C)(C)C(=O)OCCCCn3ccnc3)cc1OC2(C)C`, the inhibition constant Ki was determined as 8.2 nM at Cannabinoid receptor 2 [2] and 7.7 nM at Cannabinoid receptor 2 [1]. Besides, in [3], the t1/2 is reported as 392 min.
For `CC1=CC[C@@H]2[C@@H](C1)c1c(O)cc(C(C)(C)C(=O)OCCCCC#N)cc1OC2(C)C`, the inhibition constant (Ki) is 0.1 nM at Cannabinoid receptor 2 [2] and 0.9 nM at Cannabinoid receptor 2 [1]. In addition, in series [3], the t1/2 was 40.4 min. Further, the EC50 on Cannabinoid receptor 1 [4] lay in the range of 1 to 10 nM.
For `CC1=CC[C@@H]2[C@@H](C1)c1c(O)cc(C(C)(C)C(=O)OCCCn3ccnc3)cc1OC2(C)C`, in that order: 2.1 nM, 1.3 nM, 271 min and 1 to 10 nM.
For the compound `CC1=CC[C@@H]2[C@@H](C1)c1c(O)cc(CC(=O)OCCCCBr)cc1OC2(C)C`, the t1/2 in series [3] was 1.7 min.
As to `CCCCOC(=O)C(C)(C)c1cc(O)c2c(c1)OC(C)(C)[C@@H]1CC=C(C)C[C@@H]21`, the t1/2 in [3] worked out at 12.4 min. The EC50 on Cannabinoid receptor 1 [4] is under 1 nM. This compound had a median effective dose (ED50) in the series with Rattus norvegicus [7] of 0.37 mg/kg. The result in the series with Rattus norvegicus [12] was Active.
In the case of `CCCCOC(=O)C1(c2cc(O)c3c(c2)OC(C)(C)[C@@H]2CC=C(C)C[C@@H]32)CCC1`, in [3], the t1/2 is 36.3 min. Further, the concentration for a half-maximal effect (EC50) on Cannabinoid receptor 1 [4] was under 1 nM.
Take `CCCCOC(=O)Cc1cc(O)c2c(c1)OC(C)(C)[C@@H]1CC=C(C)C[C@@H]21`: the t1/2 in series [3] turned out to be 0.7 min.
Take `CC1=CC[C@@H]2[C@@H](C1)c1c(O)cc(C(C)(C)C(=O)OCCCCCBr)cc1OC2(C)C`: the inhibition constant Ki was 1.2 nM on Cannabinoid receptor 1 [13], 1.1 nM on Cannabinoid receptor 2 [2] and 0.6 nM on Cannabinoid receptor 2 [1].
Take `CCOC(=O)C(C)(C)c1cc(O)c2c(c1)OC(C)(C)[C@@H]1CC=C(C)C[C@@H]21`: the EC50 at Cannabinoid receptor 1 [4] was in the range of 1 to 10 nM.
For `COC(=O)C(C)(C)c1cc(O)c2c(c1)OC(C)(C)[C@@H]1CC=C(C)C[C@@H]21`, the results for the Ki at Cannabinoid receptor 2 [2] and on Cannabinoid receptor 2 [1] were 36.9 nM and 34.5 nM, respectively.
As for `CCCSC(=O)C(C)(C)c1cc(O)c2c(c1)OC(C)(C)[C@@H]1CC=C(C)C[C@@H]21`, the Ki on Cannabinoid receptor 1 [13] is 0.5 nM; at Cannabinoid receptor 2 [2], 0.8 nM; at Cannabinoid receptor 2 [1], 0.7 nM. Also, in series [3], the t1/2 turned out to be 312 min.
On to `CC1=CC[C@@H]2[C@@H](C1)c1c(O)cc(C3(C(=O)OCCCCC#N)CCC3)cc1OC2(C)C`, for which the t1/2 in series [3] is 115 min. On Cannabinoid receptor 1 [4], the EC50 was 1 to 10 nM.
Consider `CC1=CC[C@@H]2[C@@H](C1)c1c(O)cc(C(C)(C)C(=O)OCCCCBr)cc1OC2(C)C`, for which the inhibitory constant (Ki) at Cannabinoid receptor 1 [13] worked out at 1.2 nM; on Cannabinoid receptor 2 [2], 0.9 nM; at Cannabinoid receptor 2 [1], 0.8 nM. Also, the t1/2 in [3] is listed as 12.9 min.
For the compound `CCCCC(=O)OCC(C)(C)c1cc(O)c2c(c1)OC(C)(C)[C@@H]1CC=C(C)C[C@@H]21`, the values for the Ki on Cannabinoid receptor 1 [13], at Cannabinoid receptor 2 [2] and on Cannabinoid receptor 2 [1] were 0.5 nM, 1.2 nM and 1 nM, respectively. In series [3], the t1/2 is given as 9.5 min.
As for `CC1=CC[C@@H]2[C@@H](C1)c1c(O)cc(C(C)(C)C(=O)OCCBr)cc1OC2(C)C`, the Ki stood at 7.7 nM on Cannabinoid receptor 1 [13] and 2.9 nM on Cannabinoid receptor 2 [1].
